Experimental data from ChEMBL document CHEMBL2202995, “Synthesis and SAR study of 4,5-diaryl-1H-imidazole-2(3H)-thione derivatives, as potent 15-lipoxygenase inhibitors” (Bioorg Med Chem, 2012).

Columns and labels:
[1] = system: Radical scavenging activity; test: Antioxidant activity of compound assessed as DPPH radical scavenging activity by colorimetric method; type: functional
Procedure, shortened: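 DPPH colorimetric scavenging assay: DPPH solution mixed with an equal volume of compound dissolved in ethanol, several dilutions tested, ethanol as control. After 30 min at room temperature, absorbance read at 517 nm. IC50 obtained by regression analysis of the mean values.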

[2] = Inhibition of soybean 15-LOX assessed as peroxide level by DMAB-MBTH method; set-up: species or system Glycine max
Procedure, shortened: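 Soybean lipoxygenase (SLO, 40,000 units/mL, 25 µL) and compound in ethanol preincubated 5 min at room temperature in 50 mM phosphate buffer pH 7.0; ethanol-only control. Reaction started with linoleic acid substrate in ethanol/100 mM KOH. After 7 min, 50 mM DMAB in 100 mM phosphate pH 7.0 was added, then MBTH/hemoglobin in phosphate pH 5.0, as colorimetric peroxide read-out.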

| IC50 [1] [µM] | IC50 [2] [µM] | SMILES |
| --- | --- | --- |
| 107 | 62 | S=c1[nH]c(-c2ccc(Cl)cc2)c(-c2ccc(Cl)cc2)[nH]1 |
| 57.2 | 11 | COc1ccc(-c2[nH]c(=S)[nH]c2-c2ccc(F)cc2)cc1 |
| 15.2 | 9.4 | COc1ccc(-c2[nH]c(=S)[nH]c2-c2ccc(N(C)C)cc2)cc1 |
| 21.2 | 19.7 | CSc1ccc(-c2[nH]c(=S)[nH]c2-c2ccc(Cl)cc2)cc1 |
| 87.4 | 13.7 | COc1ccc(-c2[nH]c(=S)[nH]c2-c2ccccc2)cc1 |
| 15.5 | 14.7 | COc1ccc(-c2nc(S)[nH]c2-c2ccc(OC)cc2)cc1 |
| 90 | 5.7 | CSc1ccc(-c2[nH]c(=S)[nH]c2-c2ccccc2)cc1 |
| 49 | 136 | CSc1ccc(-c2[nH]c(=S)[nH]c2-c2ccc(F)cc2)cc1 |
| 30.3 | 24.9 | S=c1[nH]c(-c2ccccc2)c(-c2ccc(Cl)cc2)[nH]1 |
| 15.9 | 22.3 | CN(C)c1ccc(-c2[nH]c(=S)[nH]c2-c2ccc(Cl)cc2)cc1 |
| 14 | 4.7 | COc1ccc(-c2[nH]c(=S)[nH]c2-c2ccc(Cl)cc2)cc1 |
| 6.2 |  | CC(Cc1ccc(O)c(O)c1)C(C)Cc1ccc(O)c(O)c1 (stereo not given) [NORDIHYDROGUAIARETIC ACID] |
| > 250 | > 250 | COc1ccc(-c2nc(SC)[nH]c2-c2ccc(Cl)cc2)cc1 |
| 49.2 | 15.2 | S=c1[nH]c(-c2ccccc2)c(-c2ccccc2)[nH]1 |
|  | 34.2 | Cc1nc(N2CCN(C)CC2)nc2c1Nc1ccccc1S2 |
| 143 | 23.4 | Fc1ccc(-c2[nH]c(=S)[nH]c2-c2ccc(F)cc2)cc1 |
